# Source: ChEMBL document CHEMBL1131232, “New azole antifungals. 3. Synthesis and antifungal activity of 3-substituted-4(3H)-quinazolinones” (J Med Chem, 1998)
# Experiments:
# [1] = In vitro antifungal activity against 6 filamentous fungi; format: functional; conditions: read-out: MIC
# In short: (§1)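 Agar dilution on Kimmig's agar with 0.5% glycerol, using ATCC strains or clinical isolates. Drug stocks were 800 μg/mL in 50% ethanol, tested as 2-fold dilutions from 80 to 0.03 μg/mL. Inocula were 10⁵ cfu/mL. […] Geometric means took >80 as 160 and ≤0.03 as 0.03.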
# Mus musculus [2] = assay: The compound was tested in vivo for anti-candida activity in mice model 2(dose: 1 mg/kg, untreated group).; format: functional
# Mus musculus [3] = assay: The compound was tested in vivo for anti-candida activity in mice model 2(dose :1 mg/kg,fluconazole-treated group); format: functional
# Candida albicans [4] = assay: Tested in vivo for anti-candida activity in mice model 1 (dose:0.5 mg/kg, fluconazole-treated group); format: functional
# Candida albicans [5] = assay: Tested in vivo for anti-candida activity in mice model 1 (dose: 0.5 mg/kg, untreated group).; format: functional
# [6] = In vitro for antifungal activity against 10 yeasts; format: functional; conditions: read-out: MIC; in short: as §1
# Candida albicans [7] = assay: (§2) In vivo antifungal activity against murine candidosis model after peroral administration with 2.5 mg/kg at various time intervals. (percent protection for 100% mortality with fluconazole-treated group.); format: functional; conditions: route oral
# In short: (§3)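 Groups of 10 male mice were infected iv with 0.2 mL of C. albicans at 2 to 8×10^7 cfu/mL. Drug was given orally as a suspension in 1% Tween + 0.2% carboxymethylcellulose at 1, 4 and 24 h post-infection; controls got vehicle only. Survival was scored on days 3, 5, 7 and 9. Read-out was % survival on the day all untreated controls died, or on the day all mice given fluconazole at the same dose died.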
# Candida albicans [8] = assay: (§4) In vivo antifungal activity against murine candidosis model after peroral administration with 2.5 mg/kg at various time intervals. (percent protection for 100% mortality with untreated group); format: functional; conditions: route oral; in short: as §3
# Mus musculus [9] = assay: as §4; format: functional; conditions: route oral; in short: as §3
# Rattus norvegicus = assay: In vivo activity against disseminated aspergillosis (liver) in immunocompromized rat model at a dose of 2 mg/kg, bid, po; format: functional
# Mus musculus [10] = assay: as §2; format: functional; conditions: route oral; in short: as §3
# Oryctolagus cuniculus [11] = assay: In vivo antifungal activity against systemic candidosis in rabbit lung at a dose of 12.5 mg/kg, qd, po.; format: functional
# In short: (§5)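 Groups of 10 male New Zealand rabbits were infected iv with C. albicans (1.2×10^7 cfu/kg). Drug was given orally as a suspension in 1% Tween 80 + 0.2% carboxymethylcellulose 4 h post-infection, then qd for 6 more days; controls got vehicle. On day 7, kidney or lung was homogenized in saline and plated on Sabouraud agar (37 °C, 7 days). Read-out was log cfu/g wet tissue.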
# Oryctolagus cuniculus [12] = assay: In vivo antifungal activity against systemic candidosis in rabbit kidney at a dose of 12.5 mg/kg, qd, po.; format: functional; in short: as §5
# Mus musculus [13] = assay: In vivo antifungal activity against murine candidosis model after peroral administration with 0.25 mg/kg at various time intervals. (percent protection for 100% mortality with untreated group); format: functional; conditions: route oral; in short: as §3
# Mus musculus [14] = assay: In vivo antifungal activity against murine candidosis model after peroral administration with 0.25 mg/kg at various time intervals. (percent protection for 100% mortality with fluconazole-treated group.); format: functional; conditions: route oral; in short: as §3
# Candida albicans [15] = assay: In vivo antifungal activity against murine candidosis model after peroral administration with 0.5 mg/kg at various time intervals. (percent protection for 100% mortality with fluconazole-treated group.); format: functional; conditions: route oral; in short: as §3
# Candida albicans [16] = assay: In vivo antifungal activity against murine candidosis model after peroral administration with 0.5 mg/kg at various time intervals. (percent protection for 100% mortality with untreated group); format: functional; conditions: route oral; in short: as §3
# [17] = Half-life in rats after iv administration; format: ADME, organism-based; conditions: rat, in vivo
# Candida albicans [18] = assay: The compound was tested in vitro for antifungal activity against Candida albicans.; format: functional; in short: as §1
SMILES,MIC [1] [µg/mL],MIC [6] [µg/mL],Protection (Candida albicans [7]) [%],Protection (Candida albicans [8]) [%],other results
C[C@H]([C@](O)(Cn1cncn1)c1ccc(F)cc1F)S(C)(=O)=O [GENACONAZOLE],25,8.7,,,Protection (Mus musculus [2]): 100%; Protection (Mus musculus [3]): 20%; Protection (Candida albicans [4]): 100%; Protection (Candida albicans [5]): 100%
C[C@@H](N1CNc2cc(Cl)ccc2C1=O)[C@](O)(Cn1cncn1)c1ccc(F)cc1F,2.8,0.8,0,30,
C[C@@H](n1cnc2cc(Cl)ccc2c1=O)[C@](O)(Cn1cncn1)c1ccc(Cl)cc1Cl,1.6,0.2,0,,Protection (Mus musculus [9]): 80%
C[C@@H](NC(=O)c1ccc(Cl)cc1N)[C@](O)(Cn1cncn1)c1ccc(F)cc1F,8.9,3.7,0,20,
COc1cccc2c(=O)n([C@H](C)[C@](O)(Cn3cncn3)c3ccc(F)cc3F)cnc12,> 80,10,0,0,
C[C@@H]1[C@H](O)[C@@H](C)/C=C/C=C/C=C/C=C/C=C/C=C/C=C/[C@H](O[C@@H]2O[C@H](C)[C@@H](O)[C@H](N)[C@@H]2O)C[C@@H]2O[C@](O)(C[C@@H](O)C[C@@H](O)[C@H](O)CC[C@@H](O)C[C@@H](O)CC(=O)O[C@H]1C)C[C@H](O)[C@H]2C(=O)O [AMPHOTERICIN B],,,,,Log cfu/g (Rattus norvegicus): 0.1
C[C@H](n1cnc2cc(Cl)ccc2c1=O)[C@@](O)(Cn1cncn1)c1ccc(F)cc1F,> 80,40,,,Protection (Mus musculus [10]): 0%; Protection (Mus musculus [9]): 0%
C[C@@H](n1cnc2ncccc2c1=O)[C@](O)(Cn1cncn1)c1ccc(F)cc1F,> 80,43,,,Protection (Mus musculus [10]): 0%; Protection (Mus musculus [9]): 0%
C[C@@H](n1cnc2cc(Cl)ccc2c1=O)[C@](O)(Cn1ccnc1)c1ccc(F)cc1F,28,2,0,0,
C[C@@H](n1cnc2c(Cl)cccc2c1=O)[C@](O)(Cn1cncn1)c1ccc(F)cc1F,45,2.5,0,0,
COc1cc2ncn([C@H](C)[C@](O)(Cn3cncn3)c3ccc(F)cc3F)c(=O)c2cc1OC,80,7.6,0,0,
OC(Cn1cncn1)(Cn1cncn1)c1ccc(F)cc1F [FLUCONAZOLE],> 80,30,,,Protection (Candida albicans [5]): 100%; Log cfu/g (Oryctolagus cuniculus [11]): 1.44; Log cfu/g (Oryctolagus cuniculus [12]): 1.29
C[C@H](n1cnc2cc(Cl)ccc2c1=O)[C@](O)(Cn1cncn1)c1ccc(F)cc1F,65,7.4,,,Protection (Mus musculus [13]): 0%; Protection (Mus musculus [14]): 0%
C[C@@H](NC(=O)c1ccc(C(F)(F)F)cc1)[C@](O)(Cn1cncn1)c1ccc(F)cc1F,22,4.6,,,Protection (Candida albicans [4]): 100%; Protection (Candida albicans [5]): 100%
C[C@@H](n1cnc2cc(Cl)ccc2c1=O)[C@@](O)(Cn1cncn1)c1ccc(F)cc1F,> 80,> 80,,,Protection (Mus musculus [13]): 0%; Protection (Mus musculus [14]): 0%
C[C@@H](n1cnc2cc(OCC(F)(F)C(F)F)ccc2c1=O)[C@](O)(Cn1cncn1)c1ccc(F)cc1F,18,0.4,,,Protection (Candida albicans [15]): 100%; Protection (Candida albicans [16]): 100%
C[C@@H](n1cnc2cc(Cl)ccc2c1=O)[C@](O)(Cn1cncn1)c1ccccc1F,1.1,0.7,0,20,
C[C@@H](n1cnc2cc(S(=O)(=O)c3ccccc3)ccc2c1=O)[C@](O)(Cn1cncn1)c1ccc(F)cc1F,8.7,1.2,,,Protection (Candida albicans [15]): 0%; Protection (Candida albicans [16]): 0%
C[C@@H](n1cnc2cc(Sc3ccccc3)ccc2c1=O)[C@](O)(Cn1cncn1)c1ccc(F)cc1F,2,0.7,,,Protection (Candida albicans [15]): 0%; Protection (Candida albicans [16]): 0%
C[C@@H](n1ncn(-c2ccc(OCC(F)(F)C(F)F)cc2)c1=O)[C@](O)(Cn1cncn1)c1ccc(F)cc1F,8.9,2.6,,,Protection (Candida albicans [4]): 100%; Protection (Candida albicans [5]): 100%
C[C@@H](n1cnc2cc(N3CCN(c4ccc(Cl)cc4)CC3)ccc2c1=O)[C@](O)(Cn1cncn1)c1ccc(F)cc1F,2.8,0.2,,,Protection (Candida albicans [15]): 0%; Protection (Candida albicans [16]): 60%
C[C@@H](n1cnc2cc(I)ccc2c1=O)[C@](O)(Cn1cncn1)c1ccc(F)cc1F,0.9,0.3,,,half-life [17]: > 2880 min; MIC (Candida albicans [18]): < 0.03 µg/mL; Protection (Candida albicans [15]): 0%; Protection (Candida albicans [16]): 100%
CSc1ccc2c(=O)n([C@H](C)[C@](O)(Cn3cncn3)c3ccc(F)cc3F)cnc2c1,3.8,0.5,,,Protection (Candida albicans [15]): 40%; Protection (Candida albicans [16]): 100%
C[C@@H](c1nc(-c2ccc(C#N)cc2)cs1)[C@](O)(Cn1cncn1)c1ccc(F)cc1F [RAVUCONAZOLE],0.8,0.3,,,Protection (Mus musculus [2]): 20%; Protection (Mus musculus [3]): 0%; Protection (Candida albicans [4]): 0%; Protection (Candida albicans [5]): 50%
CCC(C)n1ncn(-c2ccc(N3CCN(c4ccc(OC[C@@H]5CO[C@@](Cn6cncn6)(c6ccc(Cl)cc6Cl)O5)cc4)CC3)cc2)c1=O (stereo partly drawn) [ITRACONAZOLE],63,5.2,,,Protection (Candida albicans [4]): 0%; Protection (Candida albicans [5]): 0%
C[C@@H](NC(=O)c1ccc(Cl)cc1NC=O)[C@](O)(Cn1cncn1)c1ccc(F)cc1F,0.9,0.3,0,0,
